# EWS-Fli block = EWS/Fli transcriptional activity inhibition; A673 NR0B1-luciferase reporter, viability-normalised; inhibition, % at 12.6 µM; 350,000 compounds, 0.67% hits; AID 651661;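 active means mean inhibition of at least 50% after viability correction, with every replicate also passing that limit; inconclusive means mean reaches 50% but only one of two replicates passes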;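 further: firefly luciferase signal divided by Alamar Blue viability fluorescence both relative to DMSO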
# PAX8 reporter = PAX8 transcriptional activity inhibition | RMG-I TPO-luciferase reporter, SteadyGlo, 24 h | 360,000 compounds, 1.2% hits | inhibition, % at 12.6 µM;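 active means mean replicate inhibition at least 60% with every replicate also reaching 60%; inconclusive means only one of the two criteria is met; inactive means mean below 60% and not all replicates reaching 60%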;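 further: luciferase light reporting Pax8 driven TPO promoter activity; plate controls were median of neutral control wells for no effect and mitoxantrone controls for full effect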
# Xi reactivation = X-chromosome reactivation activator. 360,000 compounds, 0.055% hits. XiGFP mouse fibroblasts, % GFP-positive cells imaging, 3 d; cells co-treated with 5-aza-dC sensitizer; scaled so ellipticine positive control = 100%. activation, % at 7.58 µM. AID 743238;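 active means mean normalized replicate activation at least 10% and every replicate at or above 10%; inconclusive means only one of the two criteria met; inactive means mean below 10% and not all replicates reach 10%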;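 further: 0% = median of on-plate neutral control wells and 100% = ellipticine 6 µM median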
#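 Schedule: 3 d treatment, 15 min room-temperature fixation; system: 68-5-11 XiGFP fibroblast line; buffer or medium: DMEM plus 5-aza-dC sensitizer; control set: ellipticine 6 µM positive control; compound: one concentration, pinned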
# PGC1a acetyl inh = lowers PGC1a acetylation signal in U2OS cells; AlphaScreen anti-acetyl-lysine; with virally co-expressed GCN5 acetyltransferase; inhibition, % at 15.6 µM; 350,000 compounds, 0.17% hits;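 active means every replicate shows inhibition of at least 40%; inconclusive means mean inhibition at least 40% but some replicate below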;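 further: 0% = neutral control wells and 100% = positive control wells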
# INS-1E GSIS act = primary screen for activators of insulin secretion dependent on glucose, INS-1E cells, GLuc reporter luminescence | INS-1E GLuc reporter insulin secretion, 2-3 h | activation, % at 16.6 µM | 370,000 compounds, 0.61% hits;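 active means lowest replicate activation of at least 40%, so every replicate reaches that level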;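 further: 0% = median of neutral control wells and 100% = median of IBMX positive control wells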
# MLL AF4-AF9 inh = inhibitors of human MLL-AF4/AF9 interaction; P42568; 350,000 compounds, 0.47% hits; AID 651704; AlphaScreen, biotin-AF4 peptide binding to FLAG-AF9; inhibition, % at 10 µM;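 active means every replicate reaching a set inhibition limit, whatever the replicate mean, cut at about 25% in these data; inconclusive means mean inhibition reaches that limit but some replicates miss it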;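 further: 0% = plate neutral control median and 100% = total signal loss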
# Target sequence (P42568 whole entry, looked up): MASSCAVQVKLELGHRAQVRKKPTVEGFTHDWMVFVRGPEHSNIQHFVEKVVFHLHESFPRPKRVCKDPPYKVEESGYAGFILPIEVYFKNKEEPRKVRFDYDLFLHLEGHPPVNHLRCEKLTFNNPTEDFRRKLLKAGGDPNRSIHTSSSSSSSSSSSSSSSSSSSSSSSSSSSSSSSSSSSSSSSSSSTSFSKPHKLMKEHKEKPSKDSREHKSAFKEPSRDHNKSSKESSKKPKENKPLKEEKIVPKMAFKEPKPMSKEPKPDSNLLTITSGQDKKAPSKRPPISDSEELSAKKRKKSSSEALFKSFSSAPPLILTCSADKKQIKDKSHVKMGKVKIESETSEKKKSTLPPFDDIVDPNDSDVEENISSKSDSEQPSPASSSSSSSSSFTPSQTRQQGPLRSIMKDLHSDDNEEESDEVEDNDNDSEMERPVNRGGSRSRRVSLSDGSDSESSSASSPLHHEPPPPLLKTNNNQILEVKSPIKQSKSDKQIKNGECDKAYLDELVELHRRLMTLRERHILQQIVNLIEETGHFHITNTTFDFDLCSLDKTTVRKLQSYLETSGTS
# * marks the source's active call; other numbers are inactive results; ? = inconclusive; / = not tested or not shown. Compounds with a hit are over-represented: about 2.1% of the library has one in this group of screens.
SMILES,EWS-Fli block,PAX8 reporter,Xi reactivation,PGC1a acetyl inh,INS-1E GSIS act,MLL AF4-AF9 inh
CN(C)CC#Cc1ccc([C@@H]2[C@@H](CO)N3CCCCN(CC4CC4)C[C@H]23)cc1,4.6,-46.8,-0.1,0.3,21.8,15.8
C[C@@H]1CN([C@H](C)CO)C(=O)c2c(c3ccccc3n2C)-c2ccccc2CO[C@H]1CN(C)Cc1ccc(Oc2ccccc2)cc1,6.4,84.5*,0.2,-18.7,-13.4,1.7
C[C@@H]1CN([C@H](C)CO)S(=O)(=O)c2ccc(C#CC3CC3)cc2O[C@@H]1CN(C)Cc1ccc(F)cc1,22.9,/,0.6,-20.3,-21.8,5.3
COc1ccc(CCNc2nnc(Sc3nnnn3-c3ccccc3)s2)cc1OC,/,94.1*,/,-24.9,/,/
COc1ccc(OCCN(C)Cc2c(O)ccc3ccccc23)cc1,8.2,62.0*,0.0,-13.4,-30.6,3.2
C[C@@H]1CN([C@@H](C)CO)C(=O)c2cc(N(C)C)ccc2O[C@@H]1CN(C)Cc1ccc(Cl)c(Cl)c1,1.5,19.1,-1.4,-10.0,-25.8,32.9*
C[C@@H]1ON(C)[C@H]2C[C@H]3c4[nH]c5cccc(Br)c5c4CCN3C(=O)[C@@H]12,3.5,-12.8,1.6,/,125.4*,/
C=CCC[C@H](Cc1ccc(F)cc1)C(=O)OC[C@@H](NC(=O)[C@@H](CC=C)CC(=O)N(CCO)Cc1ccccc1)C(C)(C)C,13.7,64.1*,-0.1,/,-8.5,/
CCC(=O)N(CC)c1nc(-c2ccc(OC)cc2)cs1,/,-104.5,/,47.8*,/,/
COc1cccc(C2c3cc4c(cc3OC(N3CCOCC3)C2C)OCO4)c1O (centres undefined),28.4,20.0,0.1,/,-7.8,4.9
COc1ccc(S(=O)(=O)N(C)C[C@H]2Oc3ccc(NC(=O)Nc4ccc(C(F)(F)F)cc4)cc3CC(=O)N([C@@H](C)CO)C[C@H]2C)cc1,-18.8,18.4,1.1,12.9,-5.7,-0.7
Cc1onc(C(=O)N2CCOCC2)c1[N+](=O)[O-],-4.1,-13.0,-0.1,0.0,-4.2,-0.5
CC(C)CCCCCCCCCCCCC(=O)NCC(=O)NC1C(O)C(O)C(Nc2ncnc3nc[nH]c23)OC1C(O)CO (centres undefined),/,/,/,95.9*,/,/
C[C@H](CO)N1C[C@H](C)[C@@H](CN(C)S(=O)(=O)c2cccs2)OCCCC[C@H](C)Oc2ccc(NS(=O)(=O)c3ccc(F)cc3)cc2C1=O,-2.7,36.8,-0.1,0.7,-13.3,-3.3
CSc1n[nH]c(NC(=O)c2c(-c3c(Cl)cccc3Cl)noc2C)n1,3.1,5.9,0.1,64.7*,/,1.6
NS(=O)(=O)c1ccc(CCNc2nn3c(-c4cccc(OC(F)(F)F)c4)cnc3s2)cc1,1.7,?,0.2,/,143.4*,-2.9
CCSc1cc(N2CCOCC2)nc(-c2ccc(Cl)cc2)n1,-1.5,135.1*,0.1,/,6.3,2.0
Cc1nc(SCc2nc3cc(Cl)c(F)cc3[nH]2)c2oc3ccccc3c2n1,8.7,87.4*,0.1,-1.0,11.1,0.3
CC(C)NC(=O)N(C)C[C@@H]1Oc2c(NC(=O)C3CCOCC3)cccc2C(=O)N([C@H](C)CO)C[C@H]1C,-4.7,11.4,0.0,-3.5,15.2,1.6
CC1(C(=O)NCc2cccs2)Cc2c(-c3cccc(C(F)(F)F)c3)ccnc2O1 (centres undefined),55.3*,37.4,0.2,-8.2,-2.8,-0.3
Cc1ccc(S(=O)(=O)N(C)C[C@@H]2OCc3ccccc3-c3ccccc3C(=O)N([C@H](C)CO)C[C@H]2C)cc1,3.1,/,0.1,-4.9,-28.6,15.1
C[C@@H]1CN([C@@H](C)CO)C(=O)c2cccc(NC(=O)C3CCCCC3)c2O[C@@H]1CN(C)Cc1ccc2c(c1)OCO2,9.4,-4.9,-0.9,4.9,6.6,1.3
Cc1ccc(CNC(=O)CSc2nc3ccccc3[nH]2)cc1,-9.6,-6.6,0.0,6.2,1.9,-2.8
COc1ccc(C)c2sc(N(CCCN(C)C)C(=O)c3ccc(S(=O)(=O)N4CCc5ccccc5C4)cc3)nc12,58.2*,?,-0.1,22.3,189.5*,-7.4
Cn1nnnc1Sc1ncnc2scc(-c3ccccc3Br)c12,2.8,82.9*,0.3,-4.8,23.4,0.1
SMILES,EWS-Fli block,PAX8 reporter,Xi reactivation,PGC1a acetyl inh,INS-1E GSIS act,MLL AF4-AF9 inh
COc1cc2c3nnc(-c4ccccc4)c-3cn(Cc3ccccc3F)c2cc1OC,/,39.0,96.8*,/,97.9*,/
O=C(Cc1nc2ccccc2[nH]1)c1cccc([N+](=O)[O-])c1,45.8,62.1*,0.2,/,14.6,2.0
CC(C)NC(=O)N(C)C[C@@H]1Oc2ccc(NC(=O)C3CCCCC3)cc2CC(=O)N([C@@H](C)CO)C[C@H]1C,2.7,10.8,0.3,/,17.2,-2.6
CCOc1ccc(CCNC(=O)c2c(C)noc2C)cc1OCC,-1.6,/,0.1,/,5.7,1.1
O=C(O)c1cccc(COc2ccc3c(c2)CCC3)c1,88.2*,108.2*,-0.2,18.2,-5.3,/
Cc1cc(C(=O)N2CC=C(c3ccccc3)CC2)c2ccccc2n1,72.0*,46.3,0.2,/,4.1,-6.6
O=c1cc(CSc2ccc(Cl)cc2)nc(-c2ccccn2)[nH]1,13.9,69.5*,0.1,/,5.5,0.9
Cc1ccccc1S(=O)(=O)N[C@H]1CC[C@H](CCn2cc(Cc3ccccc3)nn2)O[C@@H]1CO,-4.0,-6.2,-0.4,60.9*,8.6,-0.4
Cc1ccc(S(=O)(=O)Nc2ccc3c(c2)CC(=O)N([C@H](C)CO)C[C@H](C)[C@H](CN(C)C(=O)Nc2c(C)noc2C)O3)cc1,-2.4,-0.3,0.4,2.7,-6.4,-18.8
C=CCOc1ccc(C[C@H](N)C(=O)NC[C@H]2O[C@@H](n3cnc4c(N)ncnc43)[C@H](O)[C@@H]2O)cc1,/,/,/,5.6,/,/
CN(C)c1ccnc2sc(C(=O)c3ccc(Br)cc3)c(N)c12,-33.4,-27.7,0.5,/,-23.1,0.0
CO[C@@H]1CN(C)C(=O)c2ccc(NC(=O)C3CCOCC3)cc2OC[C@@H](C)N(Cc2cccnc2)C[C@@H]1C,-11.5,/,-0.1,1.7,2.7,-1.5
Cc1cccc(-c2ccc([C@H]3[C@@H](CO)N4CCCCN(S(=O)(=O)c5cccc(C)c5)C[C@@H]34)cc2)c1,4.8,95.8*,0.0,-6.6,16.2,-4.3
Cc1noc(C)c1S(=O)(=O)N(C)C[C@H]1OCCCC[C@H](C)Oc2ccc(NC(=O)NC3CCCCC3)cc2C(=O)N([C@H](C)CO)C[C@H]1C,/,/,-0.1,/,7.1,/
C[C@@H]1CN([C@@H](C)CO)C(=O)c2cc(NC(=O)Nc3ccccc3)ccc2O[C@H]1CN(C)Cc1ccc(C(=O)O)cc1,-5.7,-17.9,0.0,7.6,0.6,-2.8
Cc1cccc(N2CCN(Cc3cn(C)nc3-c3ccccc3F)CC2)n1,58.8*,11.7,0.7,-0.5,4.2,4.2

# Screens from PubChem BioAssay.
